In ChEMBL document CHEMBL2331117 (J Med Chem, 2013):

Key:
[1] = Plasma concentration in mouse at 100 mg/kg, po after 4 hrs; type: ADME, organism-based; parameters: dose 100 mg/kg, route oral
Plasma [2] = experiment: Plasma concentration in athymic mouse plasma xenografted with human MCF7 cells at 100 mg/kg, po after 24 hrs; type: ADME, organism-based; parameters: dose 100 mg/kg, route oral; conditions: in vivo, BLD = below limit of detection
Outline: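 MCF-7 cells (5 × 10^6, in 50% cold HBSS/50% growth-factor-reduced matrigel) were implanted subcutaneously in the hindflank of 5–8 week old female nude mice. At 40–150 mg tumour size, mice received a single oral dose of 100 mg/kg, and plasma was sampled at the listed times after dosing.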

[3] = Tmax in Beagle dog at 3 mg/kg, po; type: ADME, organism-based, Canis lupus familiaris; parameters: dose 3 mg/kg, route oral; conditions: in vivo
Mus musculus [4] = experiment: In vivo inhibition of mTORC1-mediated phosphorylation of pS6 at (serine 240/244) in human PC3 cells xenografted into athymic nude mouse at 100 mg/kg, po after 32 hrs by Western blotting analysis relative to control; type: functional; conditions: PC-3, 32 h
Outline: (§1)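 PC-3 cells grown in DMEM with 20% FBS were implanted subcutaneously at 3 × 10^6 cells in ice-cold HBSS into the hindflank of 5−8 week old male nude mice. At tumor size 200−500 mg, mice received a single oral dose of 100 mg/kg. Plasma and tumors were collected at 1, 4, 8, 16, 24 and 32 h. Tumor lysates from each group (n = 5) were pooled. Phospho-proteins were quantified by Western blot and normalized to α-tubulin.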

[5] = target: Voltage-gated inwardly rectifying potassium channel KCNH2 (Homo sapiens, UniProt Q12809); experiment: Activity at human ERG by patch clamp technique
Outline: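 hERG current measured by manual patch clamp.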

Cytochrome P450 3A4 = Cytochrome P450 3A4 (Homo sapiens, UniProt P08684); experiment: Inhibition of CYP3A4 (unknown origin); type: ADME
Mus musculus [6] = experiment: In vivo inhibition of mTORC2-mediated phosphorylation of AKT at serine 473 in human PC3 cells xenografted into athymic nude mouse at 100 mg/kg, po after 32 hrs by Western blotting analysis relative to control; type: functional; conditions: PC-3, 32 h; outline: as §1
[7] = target: Proto-oncogene tyrosine-protein kinase Src (Homo sapiens, UniProt P12931); experiment: Inhibition of SRC (unknown origin)
Plasma [8] = experiment: Plasma concentration in athymic mouse plasma xenografted with human PC3 cells at 100 mg/kg, po after 32 hrs; type: ADME, organism-based, PC-3; parameters: dose 100 mg/kg, route oral; conditions: in vivo, BLD = below limit of detection
[9] = Half life in CD rat at 3 mg/kg, iv; type: ADME, organism-based; parameters: dose 3 mg/kg, route intravenous; conditions: in vivo
Outline: (§2)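 Single-dose PK: female athymic nude mice (10 mg/kg), female CD rats and male beagle dogs (3 mg/kg), male cynomolgus monkeys (3 mg/kg), given iv and by oral gavage. Solution in EPW (5% ethanol/45% PEG400/water), with 1:2 HCl (m/m) for mouse, rat and dog and 1:1.5 HCl (m/m) for monkey. Plasma levels followed over 24 h.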

[10] = target: Phosphatidylinositol 4,5-bisphosphate 3-kinase catalytic subunit delta isoform (Homo sapiens, UniProt O00329); experiment: Inhibition of PI3Kdelta (unknown origin)
[11] = Metabolic stability in human liver microsomes after 30 mins; type: ADME, Microsome; conditions: read-out: Stability
Mus musculus [12] = experiment: In vivo inhibition of mTORC2-mediated phosphorylation of AKT at […] in human PC3 cells xenografted into athymic nude mouse at 100 mg/kg, po after 16 hrs by Western blotting analysis relative to control; type: functional; conditions: PC-3, 16 h
Outline: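 Human PC-3 cells were implanted subcutaneously into the hindflank of male nude mice aged 5−8 weeks, at 3 × 10^6 cells (passages 10−14, >95% viability) in ice-cold HBSS. At a tumor size of 200−500 mg, mice got one oral 100 mg/kg dose. Tumors were taken at 1, 4, 8, 16, 24 and 32 h. Lysates (n = 5 per group) were pooled, and phospho-AKT (T308) was read by Western blot, normalized to α-tubulin.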

Mus musculus [13] = experiment: In vivo inhibition of mTORC2-mediated phosphorylation of AKT at […] in human MCF7 cells xenografted into athymic nude mouse at 100 mg/kg, po after 1 hr by Western blotting analysis relative to control; type: functional; conditions: MCF7, 1 h
Outline: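 MCF-7 cells (DMEM, 10% FBS) were implanted subcutaneously at 5 × 10^6 cells in 50% cold HBSS/50% growth-factor-reduced matrigel into the hindflank of 5−8 week old female nude mice. At tumor size 40−150 mg, mice received a single oral dose of 100 mg/kg. Tumor lysates were pooled per group. Phospho-AKT (S473, T308), p70S6K (T389), S6 (S240/244) and 4E-BP1 (T37/46) were measured by Western blot normalized to α-tubulin.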

[14] = AUC (0 to infinity) in Beagle dog at 3 mg/kg, iv; type: ADME, organism-based, Canis lupus familiaris; parameters: time infinity, dose 3 mg/kg, route intravenous; conditions: plasma; outline: as §2
Mus musculus [15] = experiment: In vivo inhibition of mTORC1-mediated phosphorylation of pS6 at (serine 240/244) in human PC3 cells xenografted into athymic nude mouse at 100 mg/kg, po after 16 hrs by Western blotting analysis relative to control; type: functional; conditions: PC-3, 16 h; outline: as §1
[16] = target: Cell division cycle 7-related protein kinase (Homo sapiens, UniProt O00311); experiment: Inhibition of CDC7 (unknown origin)
[17] = Clearance in cynomolgus monkey at 3 mg/kg, iv; type: ADME, organism-based, Macaca fascicularis; parameters: dose 3 mg/kg, route intravenous; conditions: in vivo; outline: as §2
[18] = AUC (0 to infinity) in athymic nude mouse at 10 mg/kg, po; type: ADME, organism-based; parameters: dose 10 mg/kg, route oral, time infinity; conditions: plasma; outline: as §2
[19] = Oral bioavailability in cynomolgus monkey at 3 mg/kg; type: ADME, organism-based, Macaca fascicularis; conditions: in vivo
Outline: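 Male cynomolgus monkeys received 3 mg/kg intravenously and by oral gavage as a solution in EPW (5% ethanol/45% PEG400/water + 1:1.5 HCl m/m).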

Mus musculus [20] = experiment: In vivo inhibition of mTORC1-mediated phosphorylation of 4EBP1 at ([…]) in human PC3 cells xenografted into athymic nude mouse at 100 mg/kg, po after 1 hr by Western blotting analysis relative to control; type: functional; conditions: PC-3, 1 h; outline: as §1
Mus musculus [21] = experiment: In vivo inhibition of mTORC1-mediated phosphorylation of 4EBP1 at ([…]) in human PC3 cells xenografted into athymic nude mouse at 100 mg/kg, po after 8 hrs by Western blotting analysis relative to control; type: functional; conditions: PC-3, 8 h; outline: as §1
Mus musculus [22] = experiment: In vivo inhibition of mTOR1-mediated phosphorylation of p70S6K at […] in human PC3 cells xenografted into athymic nude mouse at 100 mg/kg, po after 8 hrs by Western blotting analysis relative to control; type: functional; conditions: PC-3, 8 h
Outline: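 PC-3 cells (3 × 10⁶, passages 10–14, in ice-cold HBSS) were implanted sc in 5–8 week old male nude mice. Tumors of 200–500 mg received a single oral 100 mg/kg dose. Plasma and tumor were collected at 1, 4, 8, 16, 24 and 32 h and homogenized in buffer. Lysates were pooled per group (n = 5), and phospho-proteins were measured by Western blot normalized to α-tubulin.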

[23] = Plasma concentration in mouse at 100 mg/kg, po after 1 hr; type: ADME, organism-based; parameters: dose 100 mg/kg, route oral
[24] = Drug uptake in tumor of athymic mouse xenografted with human MCF7 cells at 100 mg/kg, po after 16hrs; type: ADME, organism-based, Neoplasm; parameters: dose 100 mg/kg, route oral; conditions: read-out: Drug uptake

Chain of Phosphatidylinositol 4,5-bisphosphate 3-kinase catalytic subunit delta isoform (O00329 whole entry, canonical isoform): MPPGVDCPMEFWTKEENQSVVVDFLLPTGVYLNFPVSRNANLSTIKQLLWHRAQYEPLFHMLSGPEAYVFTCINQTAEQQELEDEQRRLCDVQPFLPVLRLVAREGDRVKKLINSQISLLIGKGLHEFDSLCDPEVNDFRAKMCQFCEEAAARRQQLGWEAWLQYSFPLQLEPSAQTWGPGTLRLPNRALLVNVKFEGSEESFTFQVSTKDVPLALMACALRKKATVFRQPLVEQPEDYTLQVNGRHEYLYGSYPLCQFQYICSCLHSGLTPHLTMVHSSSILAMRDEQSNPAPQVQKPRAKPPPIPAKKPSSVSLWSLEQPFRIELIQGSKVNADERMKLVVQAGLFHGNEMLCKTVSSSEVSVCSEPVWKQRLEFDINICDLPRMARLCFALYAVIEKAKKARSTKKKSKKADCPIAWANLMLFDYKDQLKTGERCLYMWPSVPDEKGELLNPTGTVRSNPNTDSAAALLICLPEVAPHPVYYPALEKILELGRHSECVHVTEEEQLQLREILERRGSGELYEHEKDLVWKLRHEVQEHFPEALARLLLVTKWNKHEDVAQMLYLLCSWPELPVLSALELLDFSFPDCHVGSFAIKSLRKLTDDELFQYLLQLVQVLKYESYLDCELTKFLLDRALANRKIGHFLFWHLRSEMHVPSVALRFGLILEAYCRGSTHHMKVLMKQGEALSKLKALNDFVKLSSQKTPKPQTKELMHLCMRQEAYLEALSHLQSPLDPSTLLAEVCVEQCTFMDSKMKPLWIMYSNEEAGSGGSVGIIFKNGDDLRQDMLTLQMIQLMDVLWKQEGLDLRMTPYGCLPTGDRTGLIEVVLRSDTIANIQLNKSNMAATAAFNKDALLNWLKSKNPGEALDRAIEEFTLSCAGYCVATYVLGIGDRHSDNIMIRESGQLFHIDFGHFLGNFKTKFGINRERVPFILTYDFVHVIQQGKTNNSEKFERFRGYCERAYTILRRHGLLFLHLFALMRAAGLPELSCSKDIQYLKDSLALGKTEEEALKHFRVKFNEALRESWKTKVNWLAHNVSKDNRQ
Chain of Cytochrome P450 3A4 (P08684 whole entry): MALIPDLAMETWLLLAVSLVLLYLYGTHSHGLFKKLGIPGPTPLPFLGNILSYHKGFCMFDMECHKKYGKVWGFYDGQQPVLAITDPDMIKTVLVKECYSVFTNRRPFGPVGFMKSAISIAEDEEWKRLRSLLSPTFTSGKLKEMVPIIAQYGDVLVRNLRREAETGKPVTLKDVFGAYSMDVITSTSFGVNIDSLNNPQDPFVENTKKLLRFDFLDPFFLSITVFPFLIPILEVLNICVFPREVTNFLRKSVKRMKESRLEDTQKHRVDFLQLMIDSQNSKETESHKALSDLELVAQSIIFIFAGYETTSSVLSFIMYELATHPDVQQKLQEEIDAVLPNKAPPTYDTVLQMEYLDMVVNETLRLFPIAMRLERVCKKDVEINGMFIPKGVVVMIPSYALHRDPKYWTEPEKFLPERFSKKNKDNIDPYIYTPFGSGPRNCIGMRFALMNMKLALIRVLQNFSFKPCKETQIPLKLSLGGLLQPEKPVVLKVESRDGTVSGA
Chain of Voltage-gated inwardly rectifying potassium channel KCNH2 (Q12809 whole entry): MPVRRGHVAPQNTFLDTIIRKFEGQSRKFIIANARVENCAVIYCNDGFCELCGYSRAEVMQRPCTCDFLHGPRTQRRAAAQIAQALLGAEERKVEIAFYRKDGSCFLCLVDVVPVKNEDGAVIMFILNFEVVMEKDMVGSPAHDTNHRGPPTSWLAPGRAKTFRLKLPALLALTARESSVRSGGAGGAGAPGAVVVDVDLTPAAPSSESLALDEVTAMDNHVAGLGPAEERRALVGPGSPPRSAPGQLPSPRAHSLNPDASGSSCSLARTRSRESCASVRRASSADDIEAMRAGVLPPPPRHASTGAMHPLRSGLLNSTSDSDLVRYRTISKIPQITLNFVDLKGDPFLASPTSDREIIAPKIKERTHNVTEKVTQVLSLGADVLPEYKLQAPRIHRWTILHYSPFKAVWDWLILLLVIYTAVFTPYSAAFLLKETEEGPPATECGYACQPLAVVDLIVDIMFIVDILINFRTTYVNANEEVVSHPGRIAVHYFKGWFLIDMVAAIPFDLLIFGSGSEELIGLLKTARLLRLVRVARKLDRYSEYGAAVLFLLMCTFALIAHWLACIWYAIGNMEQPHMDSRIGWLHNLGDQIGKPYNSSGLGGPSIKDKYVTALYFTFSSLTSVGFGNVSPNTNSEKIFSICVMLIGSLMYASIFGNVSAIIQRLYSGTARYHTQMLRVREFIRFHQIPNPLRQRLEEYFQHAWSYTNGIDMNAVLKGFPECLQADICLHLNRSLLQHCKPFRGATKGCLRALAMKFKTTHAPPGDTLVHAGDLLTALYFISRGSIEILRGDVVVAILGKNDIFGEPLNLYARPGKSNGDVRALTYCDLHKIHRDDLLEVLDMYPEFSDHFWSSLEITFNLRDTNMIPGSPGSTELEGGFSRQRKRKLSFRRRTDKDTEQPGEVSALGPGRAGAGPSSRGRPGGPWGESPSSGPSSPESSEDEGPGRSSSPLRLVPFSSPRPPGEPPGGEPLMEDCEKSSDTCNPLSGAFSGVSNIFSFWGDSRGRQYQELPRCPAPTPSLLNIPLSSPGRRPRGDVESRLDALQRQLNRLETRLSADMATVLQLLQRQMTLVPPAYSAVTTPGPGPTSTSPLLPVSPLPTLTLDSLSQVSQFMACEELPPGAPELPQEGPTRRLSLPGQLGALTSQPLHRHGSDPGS
Chain of Proto-oncogene tyrosine-protein kinase Src (P12931 2-536 limits assumed): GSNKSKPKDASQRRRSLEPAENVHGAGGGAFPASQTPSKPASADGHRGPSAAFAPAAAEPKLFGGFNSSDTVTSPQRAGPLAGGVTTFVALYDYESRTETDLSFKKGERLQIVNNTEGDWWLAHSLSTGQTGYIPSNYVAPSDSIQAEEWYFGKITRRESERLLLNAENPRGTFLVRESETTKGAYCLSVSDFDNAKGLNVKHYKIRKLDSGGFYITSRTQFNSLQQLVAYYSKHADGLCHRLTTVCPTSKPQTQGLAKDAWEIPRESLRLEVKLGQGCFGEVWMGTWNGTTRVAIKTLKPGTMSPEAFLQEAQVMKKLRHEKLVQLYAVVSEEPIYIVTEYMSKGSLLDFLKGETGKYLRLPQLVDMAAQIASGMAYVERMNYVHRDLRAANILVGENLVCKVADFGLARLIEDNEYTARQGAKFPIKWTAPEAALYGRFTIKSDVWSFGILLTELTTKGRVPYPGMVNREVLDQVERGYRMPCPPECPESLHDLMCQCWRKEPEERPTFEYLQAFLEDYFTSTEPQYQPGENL
Chain of Cell division cycle 7-related protein kinase (O00311 whole entry): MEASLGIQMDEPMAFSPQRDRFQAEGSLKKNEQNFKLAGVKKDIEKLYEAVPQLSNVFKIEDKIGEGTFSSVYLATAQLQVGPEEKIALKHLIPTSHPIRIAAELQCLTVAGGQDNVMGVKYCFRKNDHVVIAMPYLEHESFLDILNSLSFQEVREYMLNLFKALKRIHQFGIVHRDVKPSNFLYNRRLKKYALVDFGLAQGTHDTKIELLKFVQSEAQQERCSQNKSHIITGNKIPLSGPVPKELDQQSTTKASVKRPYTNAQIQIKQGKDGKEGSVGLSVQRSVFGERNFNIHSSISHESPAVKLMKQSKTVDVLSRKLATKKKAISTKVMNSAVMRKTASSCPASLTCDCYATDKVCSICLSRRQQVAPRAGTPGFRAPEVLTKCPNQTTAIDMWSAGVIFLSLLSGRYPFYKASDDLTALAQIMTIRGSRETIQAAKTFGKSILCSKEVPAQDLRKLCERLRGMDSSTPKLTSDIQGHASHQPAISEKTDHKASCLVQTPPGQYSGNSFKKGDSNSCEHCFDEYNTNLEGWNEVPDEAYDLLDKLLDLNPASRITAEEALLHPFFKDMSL

concentration at 4 h [1]: 17.8 µM
Cp (Plasma [2]): BLD
Tmax [3]: 60 min
INH (Cytochrome P450 3A4): 24.6 µM
IC50 [7]: > 3.5 µM
Cp (Plasma [8]): BLD
half-life [9]: 27 min
IC50 [10]: > 5 µM
remaining at 0.5 h [11]: 93%
AUC(0-inf) [14]: 11 µM·h
IC50 [16]: > 3.5 µM
clearance [17]: 84.2 mL/min/kg
AUC(0-inf) [18]: 2.51 µM·h
bioavailability [19]: 53.4%
concentration at 1 h [23]: 22 µM
concentration at 16 h [24]: 2.74 µM
Compound: Cc1c(C(=O)N2CCOc3ccc(-c4ccc(N)nc4)cc3C2)ccc(S(C)(=O)=O)c1F
inhibition in vivo at 100 mg/kg (Mus musculus [4]): -20%
Activity [5]: 15.9 µM
inhibition in vivo at 100 mg/kg (Mus musculus [6]): 10%
inhibition in vivo at 100 mg/kg (Mus musculus [12]): 36%
inhibition in vivo at 100 mg/kg (Mus musculus [13]): 6%
inhibition in vivo at 100 mg/kg (Mus musculus [15]): 71%
inhibition in vivo at 100 mg/kg (Mus musculus [20]): 94%
inhibition in vivo at 100 mg/kg (Mus musculus [21]): 92%
inhibition in vivo at 100 mg/kg (Mus musculus [22]): 92%
